Bioassay records deposited in PubChem by several laboratories.
PMI act: activators of human PMI, primary screen, biochemical, fluorescence intensity, near-Km mannose 6-phosphate; purified human PMI, coupled resazurin fluorescence, 20 min; hits give high values; 1 = vehicle control, 0 substrate-free wells; activation factor at 20 µM; actives 0.005% (n = 190,000);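 active = activation factor of 2 or more at 20 µM, relative to plate controls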
PMI act hi M6P: human PMI activators, high substrate, primary screen, biochemical, fluorescence intensity, near-saturating mannose 6-phosphate; coupled PMI enzyme assay, resazurin fluorescence, 20 min; hits give high values; 1 = untreated enzyme, 0 = substrate-free blank; activation factor at 20 µM; actives 0.34% (n = 190,000); AID 1216, 2008;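 active = activation factor of 2 or more at 20 µM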
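Test system: human PMI in coupled enzyme assay; Input: PMI at 15 ng/mL final; Medium: HEPES buffer, pH 7.4; Schedule: 20 min incubation at room temperature; Technique: resorufin fluorescence at Ex 544/Em 590 nm; Compound: 20 µM single dose; Probe or stimulus: Near-saturating mannose-6-phosphate, 1.0 mM.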
Lmaj promast: Leishmania major promastigote growth inhibition, primary screen | Leishmania major promastigotes, resazurin fluorescence viability | inhibition, % at 10 µM | actives 9% (n = 200,000) | AID 1063, 2008; in the data active = inhibition above about 50%;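 also: promastigotes grown with compound for 44 hours at 28 °C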
Rad51 HR inh: human RAD51 strand exchange inhibitors, primary screen, biochemical, fluorescence; DNA repair protein RAD51 homolog 1 (Homo sapiens), Q06609; inhibition, % at 10 µM; hRad51 DNA strand exchange, fluorescence dequenching; AID 1385, 2008; actives 0.085% (n = 200,000);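 active = inhibition above 40% at the single screening dose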
Target sequence (Q06609 whole entry, looked up): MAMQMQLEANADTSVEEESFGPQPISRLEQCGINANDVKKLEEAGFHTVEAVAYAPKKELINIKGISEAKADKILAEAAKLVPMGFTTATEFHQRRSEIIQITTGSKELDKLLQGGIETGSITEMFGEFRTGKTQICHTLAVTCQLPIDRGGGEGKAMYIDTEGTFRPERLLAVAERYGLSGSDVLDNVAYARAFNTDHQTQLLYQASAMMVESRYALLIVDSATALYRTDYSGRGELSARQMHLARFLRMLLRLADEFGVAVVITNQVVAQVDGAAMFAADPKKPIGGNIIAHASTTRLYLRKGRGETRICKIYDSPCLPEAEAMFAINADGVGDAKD
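Material: hRad51 filaments on single-stranded DNA; Reagent: Donor/quencher-labelled 47-bp dsDNA substrate; Compound: 10 µM final, single point; Schedule: 37 °C 15-min filament assembly, 30-min compound preincubation, 15-min exchange; Technique: FRET fluorescence, excitation 485 nm, emission 520 nm; Benchmarks: control wells and blank wells on each plate.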
Calpain2 inh: inhibitors of pig calpain II, primary screen, biochemical, fluorogenic peptide substrate, 1536-well; purified calpain II, 30 min; inhibition, % at 16 µM; actives 0.37% (n = 220,000);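 active = inhibition above about 50%, limit read from the data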
WT yeast gro inh: growth inhibition of WT strain, primary screen, mitochondrial fusion inhibitor project, WT and mutant strains, chemical genetic. inhibition, % at 10 µM. AID 1362, 2008. mitochondrial fusion phenotypic screen. actives 2.1% (n = 190,000); in the data active = inhibition above about 58%; tested in S. cerevisiae
Large screens that a line does not name were inactive. Compounds with a hit are over-represented: about 9.8% of the library has one in this group of screens.

CC(C)c1ccc2c(c1)C(c1ccc(N3CCOCC3)cc1)=NNC(c1cccs1)=N2	Lmaj promast 82.6
CC(C)N1C(=S)N(Cc2ccco2)C(=O)C1CC(=O)Nc1ccccc1 (centres undefined)	none
CC1(C)CC(NCc2ccncc2)CC(C)(C)N1	none
COc1ccc(N2CCN(C(CNS(=O)(=O)c3cc(F)ccc3F)c3cccnc3)CC2)cc1 (centres undefined)	Lmaj promast 99 (no result: Rad51 HR inh)
Cc1c(NS(=O)(=O)c2ccc(Cl)c(C(=O)OC(C)C(=O)NCc3ccco3)c2)c(=O)n(-c2ccccc2)n1C (centres undefined)	none
CC(NCc1ccc(S(N)(=O)=O)cc1)C(=O)Nc1cccc(Cl)c1 (centres undefined)	none (no result: PMI act, PMI act hi M6P, Lmaj promast, WT yeast gro inh)
CCCCN(C)C(=O)C1CCN(CCCc2ccccc2)CC1	Lmaj promast 82.3 (no result: Rad51 HR inh)
C=CCc1ccc(OCCOCCNCCCC)c(OC)c1	Lmaj promast 96
Cc1cccc(NCCC(=O)c2ccc([N+](=O)[O-])cc2)c1C	Lmaj promast 93
O=C(NC(NCc1cccnc1)C(Cl)(Cl)Cl)c1cccc2ccccc12 (centres undefined)	Lmaj promast 83.8
CCOc1ccccc1OCC(=O)Nc1nc2ccccc2[nH]1	none
O=C(NCCN1CCCC1)c1ccccc1Cl	none
O=C(NCc1cccnc1)C(=O)C1C(=O)Nc2ccccc21 (centres undefined)	none (no result: PMI act, PMI act hi M6P, Lmaj promast, WT yeast gro inh)
O=C(Nc1ncc(Cc2cccc([N+](=O)[O-])c2)s1)c1ccco1	none
O=C(CN1C(=O)c2cccc3cccc1c23)Nc1ccccc1C(=O)NCc1ccco1	Lmaj promast 82.5 (no result: PMI act, PMI act hi M6P)
OCC[C@@H]1C[C@H](O)[C@@H](O)[C@@]2(CCCO2)O1	none (no result: PMI act, PMI act hi M6P, Lmaj promast, Calpain2 inh, WT yeast gro inh)
CC(C)(C)c1ccccc1OCCN1CCCC1	Lmaj promast 89.7
CCC(=O)NC(Nc1sc2c(c1C(=O)OC)CCC2)C(Cl)(Cl)Cl (centres undefined)	Lmaj promast 73
Cc1ccc2cc(/C=N/NC(=O)c3ccccc3[N+](=O)[O-])c(Cl)nc2c1	none
CCCNC(=S)N1CCN(C(c2ccccc2)c2ccccc2)CC1	WT yeast gro inh 69
Nc1nonc1C(=O)NCCNCc1cc(Br)ccc1OCc1ccc(F)cc1	none
Cc1ccc(Nc2cc(-c3ccccc3)nc3ncnn23)cc1	none (no result: PMI act, PMI act hi M6P, Lmaj promast, WT yeast gro inh)
O=C(O)CC(c1cccc([N+](=O)[O-])c1)N1Cc2ccccc2C1=O (centres undefined)	none (no result: Rad51 HR inh)
O=C(NC(=S)NCCC1=CCCCC1)c1ccc(Br)o1	WT yeast gro inh 76
COC(=O)c1c(NC(NC(=O)C(C)C)C(Cl)(Cl)Cl)sc2c1CCC2 (centres undefined)	Lmaj promast 53, WT yeast gro inh 60
O=C(Nc1ccccc1N1CCOCC1)C1CCN(S(=O)(=O)c2cccc(C(F)(F)F)c2)CC1	Lmaj promast 66.1
CCOC(=O)c1ccc(NC(=S)N(CCCN2CCN(CC)CC2)Cc2cccs2)cc1	none
COc1ccc(Cl)cc1S(=O)(=O)N1CCN(Cc2ccc3c(c2)OCO3)CC1	Lmaj promast 72, WT yeast gro inh 65
Cc1ccc2c(c1)nnn2C1CCN(S(=O)(=O)c2ccc(C(=O)N3CC(C)CC(C)C3)cc2)CC1 (centres undefined)	Calpain2 inh 51
COc1ccc(C(=O)Nc2ccc(N3CCCCC3)cc2)cc1Br	Lmaj promast 52
CCOC(=O)C1(Cc2ccccc2C(F)(F)F)CCN(C2CCC2)CC1	Lmaj promast 61
N#CCCN(C(=O)CSc1ccc2c(c1)OCCO2)c1ccc(F)cc1	Lmaj promast 87
c1ccc(N2CCN(c3ccccc3)C2c2cccnc2)cc1	Lmaj promast 92
O=C(COC(=O)CNC(=O)c1ccccc1)Nc1ccc2c(c1)OCO2	none (no result: Rad51 HR inh)
O=C(NCCc1c[nH]c2ccccc12)C1CCC(Cn2c(=S)[nH]c3ccccc3c2=O)CC1 (centres undefined)	Lmaj promast 100
Cc1cc(C(=O)Nn2c(C)nc3ccccc3c2=O)ccc1[N+](=O)[O-]	none (no result: Rad51 HR inh)
CCC(CC)=N/N=C/c1c(O)n(CC)c2cc(C3=NNC(=O)CC3)ccc12	none
CCNC(=S)N1CCN(C(c2ccccc2)c2ccccc2)CC1	none
Fc1nc(F)c(F)c(NCCCNc2c(F)c(F)nc(F)c2F)c1F	WT yeast gro inh 72
Cn1c(SCC(=O)N2CCN(c3ccccc3)CC2)nnc1-c1c[nH]c2ccccc12	none
CCN(CC)c1cccc(OC2=NS(=O)(=O)c3ccccc32)c1	Lmaj promast 80
CCCNC(=O)c1ccc(CN2CCc3ccccc3C2)cc1	Lmaj promast 55.6
COc1cc2c(cc1OC)C(c1cccs1)N(C(=O)c1cccnc1)CC2 (centres undefined)	none
O=C1CCCC(=O)C1=C1SCCS1	none
COc1ccc(-c2nc(NC(=O)CCNC(=O)c3ccco3)sc2C)cc1	Calpain2 inh 52
CCOc1cccc(C(=O)NC(=S)Nc2ccccc2)c1	none
C/C(CC(=O)Nc1ccccn1)=N\NC(=O)c1cnccn1	none (no result: PMI act, PMI act hi M6P, Lmaj promast, WT yeast gro inh)
CSc1nc2cc(C)nn2c(-c2ccccc2Cl)c1C#N	none (no result: PMI act, PMI act hi M6P, Lmaj promast, WT yeast gro inh)
COc1cc(OC)c2c(c1)C(=O)c1cc(OC)cc(OC)c1C2=O	WT yeast gro inh 87
Cc1ccc[n+](CC(=O)/C=C2\N(C)c3ccccc3C2(C)C)c1	none
CCOc1ccc2nc(N/C(N)=N/C(=S)Nc3ccc(OC)cc3)nc(C)c2c1	Lmaj promast 72 (no result: Rad51 HR inh)
O=C(COc1ccccc1Cl)Nc1ccc(CN2CCCCC2)cc1	none
CCN1CCN(c2cc(C)c3cc(NC(=O)c4cccc(OC)c4)ccc3n2)CC1	none (no result: PMI act, PMI act hi M6P, Lmaj promast, WT yeast gro inh)
Cc1nnc(SCC(=O)N2c3ccccc3Sc3ccccc32)n1N	none
O=C(NCC1CCCN(Cc2cccc(OCCO)c2)C1)c1ccc(F)cc1 (centres undefined)	none
C=C1C(=O)C=C2CN(C(=O)c3ccccc3)[C@@](Cc3ccc(F)cc3)(C(=O)OC)[C@@H]12	Lmaj promast 100.4, WT yeast gro inh 73.6
COc1ccc(C(=O)NCC(=O)OCC(=O)N2CCc3ccccc32)cc1	none
